Laboratory results reported in ChEMBL document CHEMBL2029207, “Vascular barrier protective effects of eckol and its derivatives” (Bioorg Med Chem Lett, 2012).
Active and inactive are the calls of the source. The rule behind the calls is not given here.

Assays:
HUVEC [1] = assay: Antiinflammatory activity in HUVEC cells assessed as inhibition of LPS-induced hyperpermeability at 10 uM relative to LPS; assay type: functional; details: Homo sapiens
Outline: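 Primary HUVECs were stimulated with LPS at 100 ng/ml, with or without test agent. Permeability was read as albumin flux across the monolayer in a dual-chamber system, by ELISA at OD650. Percent inhibition is relative to LPS alone, with PBS as the negative control and kaempferol-3-O-sophoroside as the positive control. Values are mean ± S.D. of three experiments.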

HUVEC [2] = assay: Cytotoxicity against HUVEC cells assessed as decrease in cell viability up to 20 uM after 24 hrs; assay type: cell-based; details: human
Outline: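 HUVECs were exposed to each agent for 24 h and then assessed in cell viability assays.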

HUVEC [3] = assay: Antiinflammatory activity in HUVEC cells assessed as inhibition of LPS-induced monocyte migration at 10 uM relative to LPS; assay type: functional; details: Homo sapiens
Outline: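 Monocyte transendothelial migration was measured across HUVECs stimulated with LPS at 100 ng/ml. The read-out was a migration index, with percent inhibition calculated against LPS alone. Controls were PBS (negative) and kaempferol-3-O-sophoroside (positive). Values are mean ± S.D. of three independent experiments.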

Mus musculus [4] = species: Mus musculus; assay: Antiinflammatory activity in mouse assessed as inhibition of CMC-Na-induced leukocyte migration into peritoneal cavity at 10 uM relative to CMC-Na; assay type: functional
Outline: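 Mice received 1.0% CMC–Na to induce leukocyte migration, with or without test agent. Leukocytes recovered from the peritoneal cavity were counted (×10^6). Percent inhibition is relative to CMC–Na alone, with PBS and kaempferol-3-O-sophoroside as controls. Values are mean ± S.D. of three experiments.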

Mus musculus [5] = species: Mus musculus; assay: Antiinflammatory activity in mice assessed as inhibition of acetic acid-induced hyperpermeability at 10 uM relative to acetic acid
HUVEC [6] = assay: Antiinflammatory activity in HUVEC cells assessed as inhibition of […]-induced monocyte binding to endothelial cells at 10 uM relative to control; details: Homo sapiens

COc1cc(OC)cc(Oc2c(OC)cc(OC)c3c2Oc2c(OC)cc(Oc4c(OC)cc(Oc5c(OC)cc(OC)c6c5Oc5c(OC)cc(OC)cc5O6)cc4OC)cc2O3)c1
inhibition at 10 µM (HUVEC [1]): 33% | Activity (HUVEC [2]): Non-toxic | inhibition at 10 µM (HUVEC [3]): 37.6% | inhibition (INH) (Mus musculus [4]): 32.4% | inhibition at 10 µM (Mus musculus [5]): 34.7%

Oc1cc(O)cc(Oc2c(O)cc(O)c3c2Oc2c(O)cc(Oc4c(O)cc(Oc5c(O)cc(O)c6c5Oc5c(O)cc(O)cc5O6)cc4O)cc2O3)c1 [DIECKOL]
inhibition at 10 µM (HUVEC [1]): 74.9% | Activity (HUVEC [2]): Non-toxic | inhibition at 10 µM (HUVEC [3]): 71.3% | inhibition (INH) (Mus musculus [4]): 69.9% | inhibition at 10 µM (Mus musculus [5]): 74.4%

Oc1cc(O)cc(Oc2c(O)cc(O)c3c2Oc2c(O)cc(O)cc2O3)c1 [ECKOL]
inhibition at 10 µM (HUVEC [1]): 56.5% | Activity (HUVEC [2]): Non-toxic | inhibition at 10 µM (HUVEC [3]): 59.6% | inhibition (INH) (Mus musculus [4]): 61.7% | inhibition at 10 µM (Mus musculus [5]): 52% | inhibition (HUVEC [6]): Active

O=c1c(O[C@@H]2O[C@H](CO)[C@@H](O)[C@H](O)[C@H]2O[C@@H]2O[C@H](CO)[C@@H](O)[C@H](O)[C@H]2O)c(-c2ccc(O)cc2)oc2cc(O)cc(O)c12
inhibition at 10 µM (HUVEC [1]): 76.6% | inhibition at 10 µM (HUVEC [3]): 69.5% | inhibition (INH) (Mus musculus [4]): 69.6% | inhibition at 10 µM (Mus musculus [5]): 73.9%

CC(=O)Oc1cc(OC(C)=O)cc(Oc2c(OC(C)=O)cc(OC(C)=O)c3c2Oc2c(OC(C)=O)cc(Oc4c(OC(C)=O)cc(Oc5c(OC(C)=O)cc(OC(C)=O)c6c5Oc5c(OC(C)=O)cc(OC(C)=O)cc5O6)cc4OC(C)=O)cc2O3)c1
inhibition at 10 µM (HUVEC [1]): 49.5% | Activity (HUVEC [2]): Non-toxic | inhibition at 10 µM (HUVEC [3]): 50.3% | inhibition (INH) (Mus musculus [4]): 56.7% | inhibition at 10 µM (Mus musculus [5]): 59.5%
